Values after ≈ are worked out from the molar mass of the structure shown.
Assays:
Format in all cases: functional
Pseudomonas aeruginosa = experiment: Antibacterial activity against penicillin-susceptible Pseudomonas aeruginosa ATCC 27853 incubated for 24 hrs by broth dilution method; conditions: ATCC 27853, 24 h
Summary of the method: (§1)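 CLSI broth microdilution in cation-adjusted Mueller-Hinton broth. Twofold dilutions spanned 0.25–128 or 0.5–256 µg/mL, with CAM and AZM as controls. Log-phase bacteria were added and incubated 24 h at 37 °C. MIC was read by turbidity as the concentration of the last clear well.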

Streptococcus pneumoniae [1] = experiment: Antibacterial activity against erythromycin-resistant Streptococcus pneumoniae AB11 expressing the ermB and mefA incubated for 24 hrs by broth dilution method
Streptococcus pyogenes [2] = experiment: Antibacterial activity against erythromycin-susceptible Streptococcus pyogenes 1 clinical isolate incubated for 24 hrs by broth dilution method; summary of the method: as §1
Streptococcus pyogenes [3] = experiment: Antibacterial activity against erythromycin-resistant Streptococcus pyogenes 2 clinical isolate incubated for 24 hrs by broth dilution method
Staphylococcus aureus [4] = experiment: Antibacterial activity against erythromycin-susceptible Staphylococcus aureus ATCC 25923 incubated for 24 hrs by broth dilution method; conditions: ATCC 25923, 24 h; summary of the method: as §1
Staphylococcus aureus [5] = experiment: Antibacterial activity against penicillin-resistant Staphylococcus aureus ATCC 31007 incubated for 24 hrs by broth dilution method; conditions: ATCC 31007, 24 h
Bacillus subtilis = experiment: Antibacterial activity against penicillin-susceptible Bacillus subtilis ATCC 9372 incubated for 24 hrs by broth dilution method; conditions: ATCC 9372, 24 h; summary of the method: as §1
Escherichia coli = experiment: Antibacterial activity against penicillin-susceptible Escherichia coli ATCC 25922 incubated for 24 hrs by broth dilution method; conditions: ATCC 25922, 24 h; summary of the method: as §1
Streptococcus pneumoniae [6] = experiment: Antibacterial activity against erythromycin-resistant Streptococcus pneumoniae B1 expressing the ermB incubated for 24 hrs by broth dilution method
Staphylococcus aureus [7] = experiment: Antibacterial activity against methicillin-resistant Staphylococcus aureus ATCC 43300 incubated for 24 hrs by broth dilution method; conditions: ATCC 43300, 24 h

SMILES	MIC (Pseudomonas aeruginosa) [µg/mL]	MIC (Streptococcus pneumoniae [1]) [µg/mL]	MIC (Streptococcus pyogenes [2]) [µg/mL]	MIC (Streptococcus pyogenes [3]) [µg/mL]	MIC (Staphylococcus aureus [4]) [µg/mL]	MIC (Staphylococcus aureus [5]) [µg/mL]	MIC (Bacillus subtilis) [µg/mL]	MIC (Escherichia coli) [µg/mL]	MIC (Streptococcus pneumoniae [6]) [µg/mL]	MIC (Staphylococcus aureus [7]) [µg/mL]
CO[C@]1(C)C[C@@H](C)[C@H](O)[C@H](C)CN(C)C[C@@H](COCc2cn(-c3ccc(OC(F)(F)F)cc3)nn2)OC(=O)[C@H](C)[C@@H](O[C@H]2C[C@@](C)(OC)[C@@H](O)[C@H](C)O2)[C@H](C)[C@H]1O[C@@H]1O[C@H](C)C[C@H](N(C)C)[C@H]1O	> 128	16 (≈ 16.4 µM)	4 (≈ 4.1 µM)	32 (≈ 32.8 µM)	4 (≈ 4.1 µM)	64 (≈ 65.6 µM)	2 (≈ 2.05 µM)	128 (≈ 131 µM)	32 (≈ 32.8 µM)	32 (≈ 32.8 µM)
COc1ccc(-n2cc(COC[C@@H]3CN(C)C[C@@H](C)[C@@H](O)[C@H](C)C[C@@](C)(OC)[C@H](O[C@@H]4O[C@H](C)C[C@H](N(C)C)[C@H]4O)[C@@H](C)[C@H](O[C@H]4C[C@@](C)(OC)[C@@H](O)[C@H](C)O4)[C@@H](C)C(=O)O3)nn2)cc1	128 (≈ 139 µM)	128 (≈ 139 µM)	4 (≈ 4.34 µM)	128 (≈ 139 µM)	8 (≈ 8.68 µM)	256 (≈ 278 µM)	2 (≈ 2.17 µM)	128 (≈ 139 µM)	256 (≈ 278 µM)	256 (≈ 278 µM)
CO[C@]1(C)C[C@@H](C)[C@H](O)[C@H](C)CN(C)[C@@H](Cn2cc(-c3ccc(Cl)cc3)nn2)COC(=O)[C@H](C)[C@@H](O[C@H]2C[C@@](C)(OC)[C@@H](O)[C@H](C)O2)[C@H](C)[C@H]1O[C@@H]1O[C@H](C)C[C@H](N(C)C)[C@H]1O	> 128	128 (≈ 143 µM)	16 (≈ 17.8 µM)	64 (≈ 71.4 µM)	32 (≈ 35.7 µM)	128 (≈ 143 µM)	16 (≈ 17.8 µM)	> 128	256 (≈ 286 µM)	64 (≈ 71.4 µM)
CO[C@]1(C)C[C@@H](C)[C@H](O)[C@H](C)CN(C)C[C@H](Cn2cc(-c3ccccc3)nn2)OC(=O)[C@H](C)[C@@H](O[C@H]2C[C@@](C)(OC)[C@@H](O)[C@H](C)O2)[C@H](C)[C@H]1O[C@@H]1O[C@H](C)C[C@H](N(C)C)[C@H]1O	64 (≈ 74.2 µM)	128 (≈ 148 µM)	0.12 (≈ 0.139 µM)	128 (≈ 148 µM)	1 (≈ 1.16 µM)	256 (≈ 297 µM)	1 (≈ 1.16 µM)	32 (≈ 37.1 µM)	256 (≈ 297 µM)	256 (≈ 297 µM)
COc1ccc(-n2cc(COC[C@H]3CN(C)C[C@@H](C)[C@@H](O)[C@H](C)C[C@@](C)(OC)[C@H](O[C@@H]4O[C@H](C)C[C@H](N(C)C)[C@H]4O)[C@@H](C)[C@H](O[C@H]4C[C@@](C)(OC)[C@@H](O)[C@H](C)O4)[C@@H](C)C(=O)O3)nn2)cc1	16 (≈ 17.4 µM)	64 (≈ 69.4 µM)	0.25 (≈ 0.271 µM)	128 (≈ 139 µM)	1 (≈ 1.08 µM)	> 256	0.5 (≈ 0.542 µM)	64 (≈ 69.4 µM)	> 256	> 256
CO[C@]1(C)C[C@@H](C)[C@H](O)[C@H](C)CN(C)[C@H](Cn2cc(-c3ccc(F)cc3)nn2)COC(=O)[C@H](C)[C@@H](O[C@H]2C[C@@](C)(OC)[C@@H](O)[C@H](C)O2)[C@H](C)[C@H]1O[C@@H]1O[C@H](C)C[C@H](N(C)C)[C@H]1O	128 (≈ 145 µM)	128 (≈ 145 µM)	16 (≈ 18.2 µM)	128 (≈ 145 µM)	16 (≈ 18.2 µM)	128 (≈ 145 µM)	16 (≈ 18.2 µM)	> 128	128 (≈ 145 µM)	256 (≈ 291 µM)
CO[C@]1(C)C[C@@H](C)[C@H](O)[C@H](C)CN(C)C[C@@H](COCc2cn(-c3ccc(SC)cc3)nn2)OC(=O)[C@H](C)[C@@H](O[C@H]2C[C@@](C)(OC)[C@@H](O)[C@H](C)O2)[C@H](C)[C@H]1O[C@@H]1O[C@H](C)C[C@H](N(C)C)[C@H]1O	128 (≈ 136 µM)	32 (≈ 34.1 µM)	4 (≈ 4.26 µM)	32 (≈ 34.1 µM)	4 (≈ 4.26 µM)	128 (≈ 136 µM)	2 (≈ 2.13 µM)	128 (≈ 136 µM)	64 (≈ 68.2 µM)	64 (≈ 68.2 µM)
CC[C@H]1OC(=O)[C@H](C)[C@@H](O[C@H]2C[C@@](C)(OC)[C@@H](O)[C@H](C)O2)[C@H](C)[C@@H](O[C@@H]2O[C@H](C)C[C@H](N(C)C)[C@H]2O)[C@](C)(O)C[C@@H](C)CN(C)[C@H](C)[C@@H](O)[C@]1(C)O [AZITHROMYCIN]	16 (≈ 21.4 µM)	256 (≈ 342 µM)	≤ 0.03	256 (≈ 342 µM)	≤ 0.25	> 256	≤ 0.25	64 (≈ 85.4 µM)	> 256	> 256
COc1ccc(-c2cn(C[C@H]3CN(C)C[C@@H](C)[C@@H](O)[C@H](C)C[C@@](C)(OC)[C@H](O[C@@H]4O[C@H](C)C[C@H](N(C)C)[C@H]4O)[C@@H](C)[C@H](O[C@H]4C[C@@](C)(OC)[C@@H](O)[C@H](C)O4)[C@@H](C)C(=O)O3)nn2)cc1	64 (≈ 71.7 µM)	256 (≈ 287 µM)	0.12 (≈ 0.135 µM)	128 (≈ 143 µM)	1 (≈ 1.12 µM)	> 256	1 (≈ 1.12 µM)	32 (≈ 35.9 µM)	> 256	> 256
